≈ marks a conversion by molar mass, not a printed value. Calls of active or inactive are those of the source. No cut-off for these calls is given here.
Columns and labels:
Escherichia coli [1] = assay: Antibacterial activity against Escherichia coli LCB0011 by broth micro dilution method; assay type: functional
Method in brief: (§1)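 MIC90 was found by broth microdilution following NCCLS methods. Compounds were tested up to a top concentration of […]. Linezolid and trovafloxacin served as positive controls and DMSO as the negative control.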

Enterococcus faecalis [2] = assay: Antibacterial activity against Enterococcus faecalis by broth micro dilution method; assay type: functional; method in brief: as §1
Escherichia coli [3] = assay: Antibacterial activity against Escherichia coli LCB0012 at 128 ug/mL by broth micro dilution method; assay type: functional, organism-based
Enterococcus faecium [4] = assay: Antibacterial activity against Enterococcus faecium by broth micro dilution method; assay type: functional; method in brief: as §1
Enterococcus faecium [5] = assay: Antibacterial activity against vancomycin-resistant Enterococcus faecium by broth micro dilution method; assay type: functional; details: Enterococcus faecium
Method in brief: (§2)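 MIC90 was determined by broth microdilution following NCCLS methods. Linezolid and trovafloxacin were run as positive controls, with DMSO as the negative control. Compounds were tested up to a top concentration of 128.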

Staphylococcus aureus [6] = assay: Antibacterial activity against Staphylococcus aureus by broth micro dilution method; assay type: functional; method in brief: as §1
Enterococcus faecalis [7] = assay: Antibacterial activity against vancomycin-resistant Enterococcus faecalis by broth micro dilution method; assay type: functional; method in brief: as §2
Staphylococcus aureus [8] = assay: Antibacterial activity against methicillin-resistant Staphylococcus aureus by broth micro dilution method; assay type: functional; method in brief: as §2
Haemophilus influenzae [9] = assay: Antibacterial activity against Haemophilus influenzae at 128 ug/mL by broth micro dilution method; assay type: functional, organism-based
[10] = tested on: Mycobacterium tuberculosis; assay: Antitubercular potency, ratio of Isoniazid MIC to drug MIC against Mycobacterium tuberculosis H37Rv ATCC 27294; assay type: functional
[11] = tested on: Mycobacterium tuberculosis; assay: Antitubercular activity against Mycobacterium tuberculosis H37Rv ATCC 27294 by radiometric respiratory technique; assay type: functional
Moraxella catarrhalis [12] = assay: Antibacterial activity against Moraxella catarrhalis by broth micro dilution method; assay type: functional; method in brief: as §1
[13] = tested on: Staphylococcus epidermidis; assay: Antibacterial activity against Staphylococcus epidermidis by broth micro dilution method; assay type: functional; method in brief: as §2
Klebsiella pneumoniae [14] = assay: Antibacterial activity against Klebsiella pneumoniae by broth micro dilution method; assay type: functional; method in brief: as §1
Enterococcus faecalis [15] = assay: Antibacterial activity against vancomycin and linezolid-resistant Enterococcus faecalis by broth micro dilution method; assay type: functional; method in brief: as §2
[16] = tested on: Staphylococcus epidermidis; assay: Antibacterial activity against methicillin-resistant Staphylococcus epidermidis by broth micro dilution method; assay type: functional; method in brief: as §2
Escherichia coli [17] = assay: Antibacterial activity against Escherichia coli LCB0010 at 128 ug/mL by broth micro dilution method; assay type: functional, organism-based
[18] = tested on: Mycobacterium tuberculosis; assay: Antitubercular potency, ratio of Rifampicin MIC to drug MIC against Mycobacterium tuberculosis H37Rv ATCC 27294; assay type: functional
Pseudomonas aeruginosa [19] = assay: Antibacterial activity against Pseudomonas aeruginosa at 128 ug/mL by broth micro dilution method; assay type: functional, organism-based
[20] = tested on: Staphylococcus epidermidis; assay: Antibacterial activity against Staphylococcus epidermidis at 128 ug/mL by broth micro dilution method; assay type: functional, organism-based
Enterococcus faecalis [21] = assay: Antibacterial activity against vancomycin-resistant Enterococcus faecalis at 128 ug/mL by broth micro dilution method; assay type: functional, organism-based; method in brief: as §2
Enterococcus faecium [22] = assay: Antibacterial activity against Enterococcus faecium at 128 ug/mL by broth micro dilution method; assay type: functional, organism-based
Staphylococcus aureus [23] = assay: Antibacterial activity against methicillin-resistant Staphylococcus aureus at 128 ug/mL by broth micro dilution method; assay type: functional, organism-based; method in brief: as §2
[24] = tested on: Mycobacterium tuberculosis; assay: Antitubercular activity against Mycobacterium tuberculosis H37Rv ATCC 27294 at 256 ug/mL by radiometric respiratory technique; assay type: functional, organism-based
Klebsiella pneumoniae [25] = assay: Antibacterial activity against Klebsiella pneumoniae at 128 ug/mL by broth micro dilution method; assay type: functional, organism-based
Enterococcus faecalis [26] = assay: Antibacterial activity against vancomycin and linezolid-resistant Enterococcus faecalis at 128 ug/mL by broth micro dilution method; assay type: functional, organism-based; method in brief: as §2
[27] = tested on: Staphylococcus epidermidis; assay: Antibacterial activity against methicillin-resistant Staphylococcus epidermidis at 128 ug/mL by broth micro dilution method; assay type: functional, organism-based; method in brief: as §2
Moraxella catarrhalis [28] = assay: Antibacterial activity against Moraxella catarrhalis at 128 ug/mL by broth micro dilution method; assay type: functional, organism-based
Haemophilus influenzae [29] = assay: Antibacterial activity against Haemophilus influenzae by broth micro dilution method; assay type: functional; method in brief: as §1
Escherichia coli [30] = assay: Antibacterial activity against Escherichia coli LCB0012 by broth micro dilution method; assay type: functional; method in brief: as §1
Escherichia coli [31] = assay: Antibacterial activity against Escherichia coli LCB0011 at 128 ug/mL by broth micro dilution method; assay type: functional, organism-based
Pseudomonas aeruginosa [32] = assay: Antibacterial activity against Pseudomonas aeruginosa by broth micro dilution method; assay type: functional; method in brief: as §1
Enterococcus faecium [33] = assay: Antibacterial activity against vancomycin-resistant Enterococcus faecium at 128 ug/mL by broth micro dilution method; assay type: functional, organism-based; method in brief: as §2
Staphylococcus aureus [34] = assay: Antibacterial activity against Staphylococcus aureus at 128 ug/mL by broth micro dilution method; assay type: functional, organism-based
Escherichia coli [35] = assay: Antibacterial activity against Escherichia coli LCB0010 by broth micro dilution method; assay type: functional; method in brief: as §1
Enterococcus faecalis [36] = assay: Antibacterial activity against Enterococcus faecalis at 128 ug/mL by broth micro dilution method; assay type: functional, organism-based

Row | Structure (SMILES) | MIC90 (Escherichia coli [1]) | MIC90 (Enterococcus faecalis [2]) | Activity (Escherichia coli [3]) | MIC90 (Enterococcus faecium [4]) | MIC90 (Enterococcus faecium [5]) | MIC90 (Staphylococcus aureus [6]) | MIC90 (Enterococcus faecalis [7]) | MIC90 (Staphylococcus aureus [8]) | Activity (Haemophilus influenzae [9]) | MIC90 (Moraxella catarrhalis [12]) | MIC90 [13] | MIC90 (Enterococcus faecalis [15]) | MIC90 [16] | Activity (Escherichia coli [17]) | Activity (Pseudomonas aeruginosa [19]) | Activity [20] | Activity (Enterococcus faecalis [21]) | Activity (Enterococcus faecium [22]) | Activity (Klebsiella pneumoniae [25]) | Activity (Enterococcus faecalis [26]) | other results
1 | CCOC(=O)C1=C(OS(=O)(=O)c2ccc([N+](=O)[O-])cc2)CC(c2ccccc2)N(C(=O)CCl)C1c1ccccc1 (stereo not given) | 128 µg/mL (≈ 219 µM) | 16 µg/mL (≈ 27.3 µM) | inactive | 32 µg/mL (≈ 54.7 µM) | 16 µg/mL (≈ 27.3 µM) | 16 µg/mL (≈ 27.3 µM) | 32 µg/mL (≈ 54.7 µM) | 64 µg/mL (≈ 109 µM) | inactive | 32 µg/mL (≈ 54.7 µM) | 64 µg/mL (≈ 109 µM) | 64 µg/mL (≈ 109 µM) | 64 µg/mL (≈ 109 µM) | inactive | inactive | – | – | – | – | – | Ratio [10]: 1.56; MIC [11]: 16 µg/mL (≈ 27.3 µM); MIC90 (Klebsiella pneumoniae [14]): 64 µg/mL (≈ 109 µM); Ratio [18]: 200
2 | CCOC(=O)C1=C(OS(=O)(=O)c2ccccc2[N+](=O)[O-])CC(c2ccccc2)N(C(=O)CCl)C1c1ccccc1 (stereo not given) | 128 µg/mL (≈ 219 µM) | 128 µg/mL (≈ 219 µM) | inactive | – | 128 µg/mL (≈ 219 µM) | 64 µg/mL (≈ 109 µM) | – | – | inactive | – | – | – | – | inactive | inactive | inactive | inactive | inactive | inactive | inactive | Activity (Staphylococcus aureus [23]): inactive; Activity [24]: inactive; Activity [27]: inactive; Activity (Moraxella catarrhalis [28]): inactive
3 | CC(=O)NC[C@H]1CN(c2ccc(N3CCOCC3)c(F)c2)C(=O)O1 [LINEZOLID] | 16 µg/mL (≈ 47.4 µM) | 2 µg/mL (≈ 5.93 µM) | – | 2 µg/mL (≈ 5.93 µM) | 2 µg/mL (≈ 5.93 µM) | 1 µg/mL (≈ 2.96 µM) | 2 µg/mL (≈ 5.93 µM) | 2 µg/mL (≈ 5.93 µM) | – | 8 µg/mL (≈ 23.7 µM) | 1 µg/mL (≈ 2.96 µM) | 64 µg/mL (≈ 190 µM) | 2 µg/mL (≈ 5.93 µM) | inactive | inactive | – | – | – | inactive | – | MIC90 (Haemophilus influenzae [29]): 16 µg/mL (≈ 47.4 µM); MIC90 (Escherichia coli [30]): 64 µg/mL (≈ 190 µM)
4 | CCOC(=O)C1=C(O)CC(c2ccccc2)N(C(=O)CCl)C1c1ccccc1 (stereo not given) | – | 32 µg/mL (≈ 80 µM) | inactive | 64 µg/mL (≈ 160 µM) | 16 µg/mL (≈ 40 µM) | 32 µg/mL (≈ 80 µM) | 64 µg/mL (≈ 160 µM) | 64 µg/mL (≈ 160 µM) | inactive | 32 µg/mL (≈ 80 µM) | 64 µg/mL (≈ 160 µM) | 32 µg/mL (≈ 80 µM) | 128 µg/mL (≈ 320 µM) | inactive | – | – | – | – | inactive | – | Activity (Escherichia coli [31]): inactive; Ratio [10]: 1.56; MIC [11]: 16 µg/mL (≈ 40 µM); MIC90 (Pseudomonas aeruginosa [32]): 64 µg/mL (≈ 160 µM); Ratio [18]: 200
5 | CCOC(=O)C1=C(OS(=O)(=O)c2cccc([N+](=O)[O-])c2)CC(c2ccccc2)N(C(=O)CCl)C1c1ccccc1 (stereo not given) | – | 128 µg/mL (≈ 219 µM) | inactive | – | – | – | – | 128 µg/mL (≈ 219 µM) | inactive | – | – | – | – | inactive | inactive | inactive | inactive | inactive | inactive | inactive | Activity (Escherichia coli [31]): inactive; Activity (Enterococcus faecium [33]): inactive; Activity [24]: inactive; Activity [27]: inactive; Activity (Staphylococcus aureus [34]): inactive; Activity (Moraxella catarrhalis [28]): inactive
6 | N[C@@H]1[C@H]2CN(c3nc4c(cc3F)c(=O)c(C(=O)O)cn4-c3ccc(F)cc3F)C[C@@H]12 [TROVAFLOXACIN] | < 0.0625 µg/mL | 0.128 µg/mL (≈ 0.307 µM) | – | 64 µg/mL (≈ 154 µM) | 8 µg/mL (≈ 19.2 µM) | < 0.0625 µg/mL | 8 µg/mL (≈ 19.2 µM) | 1 µg/mL (≈ 2.4 µM) | – | < 0.0625 µg/mL | < 0.0625 µg/mL | 16 µg/mL (≈ 38.4 µM) | – | – | – | – | – | – | – | – | MIC90 (Haemophilus influenzae [29]): < 0.0625 µg/mL; MIC90 (Escherichia coli [35]): < 0.0625 µg/mL; MIC90 (Escherichia coli [30]): < 0.0625 µg/mL; MIC90 (Pseudomonas aeruginosa [32]): 0.125 µg/mL (≈ 0.3 µM); MIC90 (Klebsiella pneumoniae [14]): 0.125 µg/mL (≈ 0.3 µM)
7 | CC1C(=O)C(C)C(c2ccccc2Cl)N(C(=O)Cn2cnc3ccccc32)C1c1ccccc1Cl (stereo not given) | – | – | inactive | – | – | 64 µg/mL (≈ 126 µM) | – | – | inactive | – | – | – | 128 µg/mL (≈ 253 µM) | inactive | inactive | inactive | inactive | inactive | inactive | inactive | Activity (Staphylococcus aureus [23]): inactive; Activity (Escherichia coli [31]): inactive; Activity (Enterococcus faecalis [36]): inactive; Activity (Enterococcus faecium [33]): inactive; Activity (Moraxella catarrhalis [28]): inactive
8 | C=Cc1ccc(S(=O)(=O)OC2=C(C(=O)OCC)C(c3ccccc3)N(C(=O)CCl)C(c3ccccc3)C2)cc1 (stereo not given) | 128 µg/mL (≈ 226 µM) | – | – | – | – | – | – | – | – | – | – | – | – | inactive | inactive | inactive | inactive | inactive | inactive | inactive | MIC90 (Haemophilus influenzae [29]): 128 µg/mL (≈ 226 µM); Activity (Staphylococcus aureus [23]): inactive; Activity (Enterococcus faecalis [36]): inactive; Activity (Enterococcus faecium [33]): inactive; MIC90 (Escherichia coli [30]): 128 µg/mL (≈ 226 µM); Activity [27]: inactive; Activity (Staphylococcus aureus [34]): inactive; Activity (Moraxella catarrhalis [28]): inactive

Reference: ChEMBL document CHEMBL1152161, “A facile synthesis, antibacterial, and antitubercular studies of some piperidin-4-one and tetrahydropyridine derivatives” (2008)
